# Measured values reported in ChEMBL document CHEMBL1146375, “Synthetic studies on novel benzimidazolopeptides with antimicrobial, cytotoxic and anthelmintic potential” (2007).
# System: Bacillus subtilis
# Experiment: Antibacterial activity against Bacillus subtilis NCIM 2063 after 18 hrs by disc diffusion method
# Assay type: functional
# Settings: not given
# How it was run: (§1)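 Modified Kirby-Bauer disc diffusion. Plates inoculated with spore suspension (about 6 × 10⁴ spores mL^-1). Sterile 6 mm paper discs carried test samples at 10 mg mL^-1; ciprofloxacin disc as reference, DMF disc as negative control. Plates held 18 h at 37 °C. Inhibition zone diameters (mm) averaged over triplicate sets.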
row,SMILES,inhibition zone (IZ) [mm]
1,O=C(O)CNC(=O)CNC(=O)c1cc(-c2nc3ccc([N+](=O)[O-])cc3[nH]2)ccc1O,9

# System: Staphylococcus aureus
# Experiment: Antibacterial activity against Staphylococcus aureus NCIM 2079 after 18 hrs by disc diffusion method
# Assay type: functional
# Settings: not given
# How it was run: as §1
row,SMILES,inhibition zone (IZ) [mm]
1,O=C(O)CNC(=O)CNC(=O)c1cc(-c2nc3ccc([N+](=O)[O-])cc3[nH]2)ccc1O,9

# System: Pseudomonas aeruginosa
# Experiment: Antibacterial activity against Pseudomonas aeruginosa NCIM 2034 after 18 hrs by disc diffusion method
# Assay type: functional
# Settings: not given
# How it was run: as §1
row,SMILES,inhibition zone (IZ) [mm]
1,O=C(O)CNC(=O)CNC(=O)c1cc(-c2nc3ccc([N+](=O)[O-])cc3[nH]2)ccc1O,22

# System: Escherichia coli
# Experiment: Antibacterial activity against Escherichia coli NCIM 2065 after 18 hrs by disc diffusion method
# Assay type: functional
# Settings: not given
# How it was run: as §1
row,SMILES,inhibition zone (IZ) [mm]
1,O=C(O)CNC(=O)CNC(=O)c1cc(-c2nc3ccc([N+](=O)[O-])cc3[nH]2)ccc1O,16

# System: Candida albicans
# Experiment: Antifungal activity against Candida albicans MUCC 29 after 48 hrs by disc diffusion method
# Assay type: functional
# Settings: not given
# How it was run: (§2)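 Agar well diffusion on plates inoculated with spore suspension in normal saline from cultures on Sabouraud's broth. Wells punched and loaded with test samples or griseofulvin at 10 mg mL^-1, with DMSO as negative control. Incubated 48 h at 37 °C.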
row,SMILES,inhibition zone (IZ) [mm]
1,O=C(O)CNC(=O)CNC(=O)c1cc(-c2nc3ccc([N+](=O)[O-])cc3[nH]2)ccc1O,18

# System: Microsporum audouinii
# Experiment: Antifungal activity against Microsporum audouinii MUCC 545 after 48 hrs by disc diffusion method
# Assay type: functional
# Settings: not given
# How it was run: as §2
row,SMILES,inhibition zone (IZ) [mm]
1,O=C(O)CNC(=O)CNC(=O)c1cc(-c2nc3ccc([N+](=O)[O-])cc3[nH]2)ccc1O,13

# System: Trichophyton benhamiae
# Experiment: Antifungal activity against Trichophyton mentagrophytes MUCC 665 after 48 hrs by disc diffusion method
# Assay type: functional, Arthroderma benhamiae
# Settings: not given
# How it was run: as §2
row,SMILES,inhibition zone (IZ) [mm]
1,O=C(O)CNC(=O)CNC(=O)c1cc(-c2nc3ccc([N+](=O)[O-])cc3[nH]2)ccc1O,16

# System: Aspergillus niger
# Experiment: Antifungal activity against Aspergillus niger MUCC 177 after 48 hrs by disc diffusion method
# Assay type: functional
# Settings: not given
# How it was run: as §2
row,SMILES,inhibition zone (IZ) [mm]
1,O=C(O)CNC(=O)CNC(=O)c1cc(-c2nc3ccc([N+](=O)[O-])cc3[nH]2)ccc1O,17

# System: Bacillus subtilis
# Experiment: Antibacterial activity against Bacillus subtilis NCIM 2063 after 18 hrs by tube dilution method
# Assay type: functional
# Settings: NCIM 2063, 18 h
# How it was run: (§3)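 Tube dilution MIC. Stock diluted in sterile broth to seven concentrations from 200 to 3.1 […]. Each tube inoculated with one loopful of test bacterium and incubated 18 h at 37 °C. MIC read from presence or absence of growth.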
row,SMILES,MIC [µg/mL]
1,O=C(O)CNC(=O)CNC(=O)c1cc(-c2nc3ccc([N+](=O)[O-])cc3[nH]2)ccc1O,25

# System: Staphylococcus aureus
# Experiment: Antibacterial activity against Staphylococcus aureus NCIM 2079 after 18 hrs by tube dilution method
# Assay type: functional
# Settings: NCIM 2079, 18 h
# How it was run: as §3
row,SMILES,MIC [µg/mL]
1,O=C(O)CNC(=O)CNC(=O)c1cc(-c2nc3ccc([N+](=O)[O-])cc3[nH]2)ccc1O,12.5

# System: Pseudomonas aeruginosa
# Experiment: Antibacterial activity against Pseudomonas aeruginosa NCIM 2034 after 18 hrs by tube dilution method
# Assay type: functional
# Settings: NCIM 2034, 18 h
# How it was run: as §3
row,SMILES,MIC [µg/mL]
1,O=C(O)CNC(=O)CNC(=O)c1cc(-c2nc3ccc([N+](=O)[O-])cc3[nH]2)ccc1O,6

# System: Escherichia coli
# Experiment: Antibacterial activity against Escherichia coli NCIM 2065 after 18 hrs by tube dilution method
# Assay type: functional
# Settings: NCIM 2065, 18 h
row,SMILES,MIC [µg/mL]
1,O=C(O)CNC(=O)CNC(=O)c1cc(-c2nc3ccc([N+](=O)[O-])cc3[nH]2)ccc1O,12.5

# System: Candida albicans
# Experiment: Antifungal activity against Candida albicans MUCC 29 after 48 hrs by tube dilution method
# Assay type: functional
# Settings: not given
# How it was run: (§4)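 Tube dilution MIC as for bacteria (seven concentrations, 200–3.1 […]), with DMSO in place of DMF. Tubes inoculated with fungal culture and incubated 48 h at 37 °C. MIC read from presence or absence of growth.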
row,SMILES,MIC [µg/mL]
1,O=C(O)CNC(=O)CNC(=O)c1cc(-c2nc3ccc([N+](=O)[O-])cc3[nH]2)ccc1O,6

# System: Microsporum audouinii
# Experiment: Antifungal activity against Microsporum audouinii MUCC 545 after 48 hrs by tube dilution method
# Assay type: functional
# Settings: not given
# How it was run: as §4
row,SMILES,MIC [µg/mL]
1,O=C(O)CNC(=O)CNC(=O)c1cc(-c2nc3ccc([N+](=O)[O-])cc3[nH]2)ccc1O,6

# System: Trichophyton benhamiae
# Experiment: Antifungal activity against Trichophyton mentagrophytes MUCC 665 after 48 hrs by tube dilution method
# Assay type: functional, Arthroderma benhamiae
# Settings: not given
# How it was run: as §4
row,SMILES,MIC [µg/mL]
1,O=C(O)CNC(=O)CNC(=O)c1cc(-c2nc3ccc([N+](=O)[O-])cc3[nH]2)ccc1O,6

# System: Eudrilus
# Experiment: Anthelmintic activity against Eudrilus sp. assessed as mean paralyzing time
# Assay type: functional
# Settings: not given
# How it was run: (§5)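 Earthworms exposed to test suspensions at 2 mg mL^-1 (0.2% w/v), made by triturating compound with Tween 80 (0.5%) and distilled water, then mechanically stirred 30 min. Mebendazole suspension prepared alike as reference. Paralysis and death times recorded; death confirmed by no movement in 50 °C water. Means from triplicate sets.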
row,SMILES,Time [min]
1,O=C(O)CNC(=O)CNC(=O)c1cc(-c2nc3ccc([N+](=O)[O-])cc3[nH]2)ccc1O,25.5

# System: Eudrilus
# Experiment: Anthelmintic activity against Eudrilus sp. assessed as mean death time
# Assay type: functional
# Settings: not given
# How it was run: (§6)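 Earthworms exposed to test suspensions at 2 mg mL−1, prepared by triturating compound with Tween 80 (0.5%) and distilled water, stirring 30 min, then diluting to 0.2% w/v. Mebendazole suspension was made the same way. Death was confirmed by moving worms into 50 °C warm water and looking for movement. Mean death time (min) taken from triplicate sets.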
row,SMILES,Time [min]
1,O=C(O)CNC(=O)CNC(=O)c1cc(-c2nc3ccc([N+](=O)[O-])cc3[nH]2)ccc1O,36.7

# System: not listed separately
# Experiment: Anthelmintic activity against Megascoplex konkanensis ICARBC 211 assessed as mean paralyzing time
# Assay type: functional
# Settings: not given
# How it was run: as §5
row,SMILES,TIME [h]
1,O=C(O)CNC(=O)CNC(=O)c1cc(-c2nc3ccc([N+](=O)[O-])cc3[nH]2)ccc1O,0.451

# System: not listed separately
# Experiment: Anthelmintic activity against Megascoplex konkanensis ICARBC 211 assessed as mean death time
# Assay type: functional
# Settings: not given
# How it was run: as §5
row,SMILES,TIME [h]
1,O=C(O)CNC(=O)CNC(=O)c1cc(-c2nc3ccc([N+](=O)[O-])cc3[nH]2)ccc1O,0.601

# System: Pontoscolex corethrurus
# Experiment: Anthelmintic activity against Pontoscolex corethrurus ICARBC 408 assessed as mean paralyzing time
# Assay type: functional
# Settings: not given
# How it was run: as §5
row,SMILES,Time [min]
1,O=C(O)CNC(=O)CNC(=O)c1cc(-c2nc3ccc([N+](=O)[O-])cc3[nH]2)ccc1O,31.18

# System: Pontoscolex corethrurus
# Experiment: Anthelmintic activity against Pontoscolex corethrurus ICARBC 408 assessed as mean death time
# Assay type: functional
# Settings: not given
# How it was run: as §6
row,SMILES,Time [min]
1,O=C(O)CNC(=O)CNC(=O)c1cc(-c2nc3ccc([N+](=O)[O-])cc3[nH]2)ccc1O,42.26
